ChEMBL document CHEMBL3228016, “Antiallergy agents. 1. 1,6-Dihydro-6-oxo-2-phenylpyrimidine-5-carboxylic acids and esters” (1979)

Legend:
Assay type in all cases: functional
Conditions in all cases: read-out: ID50 (the source's name)
Rattus norvegicus [1] = assay: Antiallergic activity in po dosed Sprague-Dawley rat passive cutaneous analphylaxis model assessed as inhibition of allergic response administered 10 mins prior to antigen challenge
Outline: (§1)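 Modified Ovary rat passive cutaneous anaphylaxis screen in male Sprague-Dawley rats, with 24 h between sensitization and antigen challenge. Acidic compounds were dissolved in aqueous NaHCO3 where possible; others were suspended in aqueous sodium citrate with Tween 40/sodium carboxymethylcellulose. Dosing was iv 1 min or po 10 min before challenge. ID50 is the dose giving 50% inhibition of the response; significance was p ≤ 0.05 by Student's t test.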

Rattus norvegicus [2] = assay: Antiallergic activity in iv dosed Sprague-Dawley rat passive cutaneous analphylaxis model assessed as inhibition of allergic response administered 1 min prior to antigen challenge; outline: as §1
Rattus norvegicus [3] = assay: Antiallergic activity in po dosed Sprague-Dawley rat passive cutaneous analphylaxis model assessed as inhibition of allergic response administered 30 mins prior to antigen challenge
Outline: (§2)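 Male Sprague-Dawley rat passive cutaneous anaphylaxis (modified Ovary method), with a 24 h sensitization-to-challenge interval. The agent was dissolved in saline and given iv at the time of antigen challenge or po 30 min before challenge. The dose inhibiting the response by 50% was determined; significance was p ≤ 0.05 by Student's t test.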

Rattus norvegicus [4] = assay: Antiallergic activity in iv dosed Sprague-Dawley rat passive cutaneous analphylaxis model assessed as inhibition of allergic response administered at the time of antigen challenge; outline: as §2

Row | Compound | ED50 (Rattus norvegicus [1]) | other results
1 | CCOC(=O)c1cnc(-c2ccccc2)nc1O | > 20 mg/kg | –
2 | CCOC(=O)c1cnc(-c2cccc(OC)c2)nc1O | 10 mg/kg | –
3 | CCOC(=O)c1cnc(-c2ccccc2OCC(C)C)[nH]c1=O | 3 mg/kg | –
4 | O=C(O)c1cnc(-c2ccccc2)[nH]c1=O | 50 mg/kg | –
5 | O=C(O)c1cnc(-c2ccccc2F)[nH]c1=O | 5 mg/kg | –
6 | O=C(O)c1cnc(-c2ccccc2Cl)[nH]c1=O | 5 mg/kg | –
7 | O=C(O)c1cnc(-c2ccccc2[N+](=O)[O-])[nH]c1=O | > 50 mg/kg | –
8 | Nc1ccccc1-c1ncc(C(=O)O)c(=O)[nH]1 | 50 mg/kg | –
9 | O=C(O)c1cnc(-c2ccccc2O)[nH]c1=O | > 5 mg/kg | –
10 | COc1ccccc1-c1ncc(C(=O)O)c(=O)[nH]1 | 10 mg/kg | –
11 | CCOc1ccccc1-c1ncc(C(=O)O)c(=O)[nH]1 | 0.5 mg/kg | ED50 (Rattus norvegicus [2]): 0.07 mg/kg
12 | CCCOc1ccccc1-c1ncc(C(=O)O)c(=O)[nH]1 | 0.9 mg/kg | –
13 | CC(C)Oc1ccccc1-c1ncc(C(=O)O)c(=O)[nH]1 | 0.8 mg/kg | –
14 | CCCCOc1ccccc1-c1ncc(C(=O)O)c(=O)[nH]1 | 0.5 mg/kg | –
15 | CC(C)COc1ccccc1-c1ncc(C(=O)O)c(=O)[nH]1 | 0.5 mg/kg | –
16 | CCC(C)Oc1ccccc1-c1ncc(C(=O)O)c(=O)[nH]1 (configuration not stated) | 0.5 mg/kg | –
17 | CCCCCOc1ccccc1-c1ncc(C(=O)O)c(=O)[nH]1 | 3 mg/kg | –
18 | C=CCOc1ccccc1-c1ncc(C(=O)O)c(=O)[nH]1 | 0.5 mg/kg | –
19 | O=C(O)c1cnc(-c2ccccc2OCC2CC2)[nH]c1=O | 0.1 mg/kg | –
20 | O=C(O)c1cnc(-c2ccccc2OCc2ccccc2)[nH]c1=O | 5 mg/kg | –
21 | CSc1ccccc1-c1ncc(C(=O)O)c(=O)[nH]1 | > 20 mg/kg | –
22 | CCSc1ccccc1-c1ncc(C(=O)O)c(=O)[nH]1 | 25 mg/kg | –
23 | C[S+]([O-])c1ccccc1-c1ncc(C(=O)O)c(=O)[nH]1 (configuration not stated) | > 5 mg/kg | –

Row | Compound | ED50 (Rattus norvegicus [1]) | other results
24 | O=C(O)c1cnc(-c2cccc(C(F)(F)F)c2)[nH]c1=O | 33 mg/kg | –
25 | COc1cccc(-c2ncc(C(=O)O)c(=O)[nH]2)c1 | 10 mg/kg | –
26 | CCOc1cccc(-c2ncc(C(=O)O)c(=O)[nH]2)c1 | 5 mg/kg | –
27 | O=C(O)c1cnc(-c2ccc(Cl)cc2)[nH]c1=O | 5 mg/kg | –
28 | O=C(O)c1cnc(-c2ccc(C(F)(F)F)cc2)[nH]c1=O | > 5 mg/kg | –
29 | COc1ccc(-c2ncc(C(=O)O)c(=O)[nH]2)cc1 | > 5 mg/kg | –
30 | C=CCc1cccc(-c2ncc(C(=O)O)c(=O)[nH]2)c1O | > 0.5 mg/kg | –
31 | COc1ccc(-c2ncc(C(=O)O)c(=O)[nH]2)c(OC)c1 | 5 mg/kg | –
32 | COc1ccc(OC)c(-c2ncc(C(=O)O)c(=O)[nH]2)c1 | 1 mg/kg | –
33 | CCOc1ccc(Cl)cc1-c1ncc(C(=O)O)c(=O)[nH]1 | 0.5 mg/kg | –
34 | CCOc1ccc(OC)cc1-c1ncc(C(=O)O)c(=O)[nH]1 | 0.2 mg/kg | –
35 | CCOc1ccc(C(=O)O)cc1-c1ncc(C(=O)O)c(=O)[nH]1 | 25 mg/kg | –
36 | CCOc1ccc([N+](=O)[O-])cc1-c1ncc(C(=O)O)c(=O)[nH]1 | 25 mg/kg | –
37 | CCOc1ccc(N)cc1-c1ncc(C(=O)O)c(=O)[nH]1 | 1.2 mg/kg | –
38 | CCOc1ccc(N(C)C)cc1-c1ncc(C(=O)O)c(=O)[nH]1 | 0.3 mg/kg | –
39 | CCOC(=O)C(=O)Nc1ccc(OCC)c(-c2ncc(C(=O)O)c(=O)[nH]2)c1 | 25 mg/kg | –
40 | CCOc1ccc(S(N)(=O)=O)cc1-c1ncc(C(=O)O)c(=O)[nH]1 | > 50 mg/kg | –
41 | CCOc1ccc(S(=O)(=O)N(C)C)cc1-c1ncc(C(=O)O)c(=O)[nH]1 | > 50 mg/kg | –
42 | CCOc1ccc(S(=O)(=O)N(CC)CC)cc1-c1ncc(C(=O)O)c(=O)[nH]1 | 40 mg/kg | –
43 | CCOc1ccc(S(=O)(=O)N(C)C(C)C)cc1-c1ncc(C(=O)O)c(=O)[nH]1 | > 10 mg/kg | –
44 | CCCOc1ccc(OC)cc1-c1ncc(C(=O)O)c(=O)[nH]1 | 0.3 mg/kg | –
45 | CCOC(=O)c1cnc(-c2ccccc2F)[nH]c1=O | > 10 mg/kg | –
46 | CCOC(=O)c1cnc(-c2ccccc2Cl)[nH]c1=O | 5 mg/kg | –

Row | Compound | ED50 (Rattus norvegicus [1]) | other results
47 | CCOC(=O)c1cnc(-c2ccccc2O)[nH]c1=O | 5 mg/kg | –
48 | CCOC(=O)c1cnc(-c2ccccc2OC)[nH]c1=O | 10 mg/kg | –
49 | CCOC(=O)c1cnc(-c2ccccc2OCC)[nH]c1=O | 2 mg/kg | –
50 | CCCOc1ccccc1-c1ncc(C(=O)OCC)c(=O)[nH]1 | 5 mg/kg | –
51 | CCOC(=O)c1cnc(-c2ccccc2OC(C)C)[nH]c1=O | 2 mg/kg | –
52 | CCCCOc1ccccc1-c1ncc(C(=O)OCC)c(=O)[nH]1 | 0.5 mg/kg | –
53 | CCOC(=O)c1cnc(-c2ccccc2OC(C)CC)[nH]c1=O (configuration not stated) | 0.5 mg/kg | –
54 | CCCCCOc1ccccc1-c1ncc(C(=O)OCC)c(=O)[nH]1 | 2 mg/kg | –
55 | C=CCOc1ccccc1-c1ncc(C(=O)OCC)c(=O)[nH]1 | 0.5 mg/kg | –
56 | CCOC(=O)c1cnc(-c2ccccc2OCC2CC2)[nH]c1=O | 0.3 mg/kg | –
57 | CCOC(=O)c1cnc(-c2ccccc2OCc2ccccc2)[nH]c1=O | > 5 mg/kg | –
58 | CCOC(=O)c1cnc(-c2ccccc2SC)[nH]c1=O | > 25 mg/kg | –
59 | CCOC(=O)c1cnc(-c2ccccc2SCC)[nH]c1=O | > 5 mg/kg | –
60 | CCOC(=O)c1cnc(-c2cccc(C(F)(F)F)c2)[nH]c1=O | 50 mg/kg | –
61 | CCOC(=O)c1cnc(-c2cccc(OCC)c2)[nH]c1=O | 50 mg/kg | –
62 | CCOC(=O)c1cnc(-c2ccc(Cl)cc2)[nH]c1=O | > 30 mg/kg | –
63 | CCOC(=O)c1cnc(-c2ccc(C(F)(F)F)cc2)[nH]c1=O | > 5 mg/kg | –
64 | CCOC(=O)c1cnc(-c2ccc(OC)cc2)[nH]c1=O | 30 mg/kg | –
65 | CCOC(=O)c1cnc(-c2ccc(OC)cc2OC)[nH]c1=O | 5 mg/kg | –
66 | CCOC(=O)c1cnc(-c2cc(OC)ccc2OC)[nH]c1=O | 5 mg/kg | –
67 | CCOC(=O)c1cnc(-c2cc(Cl)ccc2OCC)[nH]c1=O | 0.5 mg/kg | –
68 | CCOC(=O)c1cnc(-c2cc(OC)ccc2OCC)[nH]c1=O | 0.3 mg/kg | –
69 | CCOC(=O)c1ccc(OCC)c(-c2ncc(C(=O)OCC)c(=O)[nH]2)c1 | 1 mg/kg | –

Row | Compound | ED50 (Rattus norvegicus [1]) | other results
70 | CCOC(=O)c1cnc(-c2cc([N+](=O)[O-])ccc2OCC)[nH]c1=O | 5 mg/kg | –
71 | CCOC(=O)c1cnc(-c2cc(N)ccc2OCC)[nH]c1=O | 0.5 mg/kg | –
72 | CCOC(=O)C(=O)Nc1ccc(OCC)c(-c2ncc(C(=O)OCC)c(=O)[nH]2)c1 | 5 mg/kg | –
73 | CCOC(=O)c1cnc(-c2cc(S(N)(=O)=O)ccc2OCC)[nH]c1=O | 50 mg/kg | –
74 | CCOC(=O)c1cnc(-c2cc(S(=O)(=O)N(C)C)ccc2OCC)[nH]c1=O | 50 mg/kg | –
75 | CCOC(=O)c1cnc(-c2cc(S(=O)(=O)N(CC)CC)ccc2OCC)[nH]c1=O | 10 mg/kg | –
76 | CCOC(=O)c1cnc(-c2cc(S(=O)(=O)N(C)C(C)C)ccc2OCC)[nH]c1=O | > 10 mg/kg | –
77 | CCCOc1ccc(OC)cc1-c1ncc(C(=O)OCC)c(=O)[nH]1 | 0.7 mg/kg | –
78 | CCOC(=O)c1cnc(-c2cc([N+](=O)[O-])cc([N+](=O)[O-])c2OCC)[nH]c1=O | > 50 mg/kg | –
79 | Cn1c(-c2ccccc2)ncc(C(=O)O)c1=O | 50 mg/kg | –
80 | CCOC(=O)c1cnc(-c2ccccc2)n(C)c1=O | > 5 mg/kg | –
81 | CCOc1ccccc1-c1ncc(C(=O)O)c(=O)n1C | > 50 mg/kg | –
82 | CCOC(=O)c1cnc(-c2ccccc2OCC)n(C)c1=O | > 40 mg/kg | –
83 | CCOc1ccccc1-c1nc(=O)c(C(=O)O)cn1C | > 40 mg/kg | –
84 | CCOC(=O)c1cn(C)c(-c2ccccc2OCC)nc1=O | – | ED50 (Rattus norvegicus [2]): > 1 mg/kg
85 | COc1nc(-c2ccccc2)ncc1C(=O)O | > 10 mg/kg | –
86 | CCOC(=O)c1cnc(-c2ccccc2)nc1OC | > 5 mg/kg | –
87 | CCOc1ccccc1-c1ncc(C(=O)O)c(OC)n1 | > 5 mg/kg | –
88 | CC1Cc2cccc(-c3ncc(C(=O)O)c(=O)[nH]3)c2O1 (racemic) | 5 mg/kg | –
89 | CCOC(=O)c1cnc(-c2cccc3c2OC(C)C3)[nH]c1=O (racemic) | 5 mg/kg | –
90 | O=C([O-])c1cc(=O)c2c(OCC(O)COc3cccc4oc(C(=O)[O-])cc(=O)c34)cccc2o1.[Na+].[Na+] [CROMOLYN SODIUM] | – | ED50 (Rattus norvegicus [3]): ≥ 30 mg/kg; ED50 (Rattus norvegicus [4]): 0.3 mg/kg
